Several values for one entry are separate records, joined by “and”; a condition that tells them apart may be missing. Equal entries are not always repeated. Where two headings read alike, the source gives them in different places.
Tests used:
[1] = test system: BRCA-mutated ovarian cancer; assay: Antitumor activity; assay type: in vivo, human
Method in brief: (§1)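 Adults with advanced solid tumours received oral test compound 1.0 mg once daily, continuously in 28-day cycles, in the expansion part. Entry required germline BRCA1/2 mutation confirmed by BRACAnalysis or local laboratory (ovarian/peritoneal, breast, prostate, pancreatic), DNA repair deficiency, or SCLC or Ewing sarcoma. Investigators assessed response by RECIST 1.1. ORR had exact 95% CI (Clopper–Pearson); PFS was estimated by Kaplan–Meier.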

PARP–DNA complexes = conditions: in vitro, comparison with other PARP1/2 inhibitors, cited from earlier work
[2] = Urinary elimination of parent compound; assay type: in vivo, human; conditions: daily dosing between 0.025 and 1.1 mg
Method in brief: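 In dose escalation, fasted patients took a single oral dose, with PK sampling over 1 week. They then took the dose once daily for 28 days, followed by a 1-week break for sampling (doses 0.025–1.1 mg/day, 3+3 design). Urine was assayed by validated LC/MS-MS (LLOQ 25.0 pg/mL). Ae0–24, Fe0–24 and ARC0–24 came from noncompartmental analysis.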

[3] = Plasma pharmacokinetics after single and multiple daily dosing; conditions: human, in vivo; for Vd/F: Vz/F; for half-life: t1/2, mean (SD)
PARP1/2 = conditions: cited from earlier work
Ewing sarcoma = assay: Antitumor activity; assay type: in vivo, human; conditions: 1.0 mg/day, n = 13, CR + PR + SD ≥16 weeks
Method in brief: as §1

PARP = assay: PBMC PARP activity; assay type: in vivo, human
pancreatic cancer = assay: Antitumor activity; assay type: in vivo, human
Method in brief: as §1

[4] = test system: BRCA mutation–associated breast cancer; assay: Antitumor activity; assay type: in vivo, human; conditions: 1.0 mg/day, BRCA1/2 mutation
Method in brief: as §1

[5] = assay type: in vivo; conditions: Part 1 and Part 2; none considered related to study treatment
small cell lung cancer = assay: Antitumor activity; assay type: in vivo, human; conditions: 1.0 mg/day
Method in brief: as §1

For Cn1ncnc1[C@H]1c2n[nH]c(=O)c3cc(F)cc(c23)N[C@@H]1c1ccc(F)cc1 [talazoparib], the “Median PFS” value ([1]; 1.0 mg/day, ovarian/peritoneal, BRCA1/2 mutation, analysis on 14 patients) was 36.4 weeks and 36.4 ^c weeks, the ORR ([1]; 1.0 mg/day, ovarian/peritoneal, BRCA1/2 mutation, n = 12) was 41.7% and the CBR ([1]; 1.0 mg/day, ovarian/peritoneal, BRCA1/2 mutation, n = 12, CR + PR + SD ≥24 weeks) was 66.7%. For the same molecule, the “CBR lasting at least 24 weeks” value ([1]; any dose level, BRCA-mutated ovarian cancer with measurable disease, n = 25) was 76%, the “trapping PARP–DNA complexes at sites of single-strand DNA breaks” value (PARP–DNA complexes) was “most potent PARP1/2 inhibitor in vitro” and the “trapping PARP–DNA complexes at sites of single-strand DNA breaks” value (PARP–DNA complexes; listed as Talazoparib) was “superior in trapping PARP–DNA”. The “urinary elimination kinetics of the parent compound” value [2] was “linear urinary elimination kinetics”, the “dose proportionality parameter β for AUC0–24, estimate (95% CI)” value [3] was 0.95 (0.84–1.05) and the “dose proportionality parameter β for Cmax, estimate (95% CI)” value [3] was 1.11 (1.01–1.20). For the same molecule, the “time to maximum plasma concentration (Cmax)” value [3] was ≤ 2 h, the AUC(0-inf) ([3]; 0.025 mg) was 5.33 ng·h/mL and the AUC(0-t) ([3]; 0.025 mg, AUC0–24, mean (SD)) was 0.952 ng·h/mL. The AUC(0-t) ([3]; 0.025 mg, AUC0–t, mean (SD)) was 3.6 ng·h/mL, the Cmax ([3]; 0.025 mg, mean (SD)) was 0.06 ng/mL and the Tmax ([3]; 0.025 mg, Tmax, median (min, max)) was 7.92 h. It also gave a Vd/F ([3]; 0.025 mg, mean (SD)) of 756 L, a half-life ([3]; 0.025 mg) of 100 h and an AUC(0-inf) ([3]; 0.05 mg) of 8.32 ng·h/mL. The AUC(0-t) ([3]; 0.05 mg, AUC0–24, mean (SD)) was 1.16 ng·h/mL, the AUC(0-t) ([3]; 0.05 mg, AUC0–t, mean (SD)) was 5.34 ng·h/mL and the Cmax ([3]; 0.05 mg, mean (SD)) was 0.0797 ng/mL. For the same molecule, the Vd/F ([3]; 0.05 mg, mean (SD)) was 1240 L, the half-life ([3]; 0.05 mg) was 129 h and the AUC(0-inf) ([3]; 0.1 mg) was 37.6 ng·h/mL. For the same molecule, the AUC(0-t) ([3]; 0.1 mg, AUC0–24, mean (SD)) was 3.16 ng·h/mL, the Cmax ([3]; 0.1 mg, mean (SD)) was 0.214 ng/mL and the Tmax ([3]; 0.1 mg, Tmax, median (min, max)) was 1.02 h. The Vd/F ([3]; 0.1 mg, mean (SD)) was 839 L, the half-life ([3]; 0.1 mg) was 229 h and the AUC(0-inf) ([3]; 0.2 mg) was 92.7 ng·h/mL. For the same molecule, the Tmax ([3]; 0.2 mg) was 1.03 h, the AUC(0-t) ([3]; 0.2 mg, AUC0–24, mean (SD)) was 9.13 ng·h/mL and the AUC(0-t) ([3]; 0.2 mg, AUC0–t, mean (SD)) was 39.3 ng·h/mL. For the same molecule, the Cmax ([3]; 0.2 mg, mean (SD)) was 0.788 ng/mL, the Vd/F ([3]; 0.2 mg, mean (SD)) was 678 L and the half-life ([3]; 0.2 mg) was 212 h. It also gave an AUC(0-inf) ([3]; 0.4 mg) of 60.1 ng·h/mL, an AUC(0-t) ([3]; 0.4 mg, AUC0–24, mean (SD)) of 13.5 ng·h/mL and an AUC(0-t) ([3]; 0.4 mg, AUC0–t, mean (SD)) of 43.7 ng·h/mL. It also gave a Cmax ([3]; 0.4 mg, mean (SD)) of 1.83 ng/mL, a Tmax ([3]; 0.4 mg, Tmax, median (min, max)) of 2.03 h and a Vd/F ([3]; 0.4 mg, mean (SD)) of 1050 L. For the same molecule, the half-life ([3]; 0.4 mg) was 102 h, the AUC(0-inf) ([3]; 0.6 mg) was 120 ng·h/mL and the AUC(0-t) ([3]; 0.6 mg, AUC0–24, mean (SD)) was 37.9 ng·h/mL. For the same molecule, the AUC(0-t) ([3]; 0.6 mg, AUC0–t, mean (SD)) was 97.9 ng·h/mL, the Cmax ([3]; 0.6 mg, mean (SD)) was 4.1 ng/mL and the Tmax ([3]; 0.6 mg, Tmax, median (min, max)) was 0.835 h. The Vd/F ([3]; 0.6 mg, mean (SD)) was 441 L, the half-life ([3]; 0.6 mg) was 58.6 h and the AUC(0-inf) ([3]; 0.9 mg) was 188 ng·h/mL. For the same molecule, the AUC(0-t) ([3]; 0.9 mg, AUC0–24, mean (SD)) was 58.2 ng·h/mL, the AUC(0-t) ([3]; 0.9 mg, AUC0–t, mean (SD)) was 160 ng·h/mL and the Cmax ([3]; 0.9 mg, mean (SD)) was 6.1 ng/mL. For the same molecule, the Tmax ([3]; 0.9 mg, Tmax, median (min, max)) was 2 h, the Vd/F ([3]; 0.9 mg, mean (SD)) was 468 L and the half-life ([3]; 0.9 mg) was 60.4 h. The AUC(0-inf) ([3]; 1 mg) was 200 ng·h/mL, the AUC(0-t) ([3]; 1 mg, AUC0–24, mean (SD)) was 85.1 ng·h/mL and the AUC(0-t) ([3]; 1 mg, AUC0–t, mean (SD)) was 182 ng·h/mL. The Cmax ([3]; 1 mg, mean (SD)) was 10.6 ng/mL, the Tmax ([3]; 1 mg, Tmax, median (min, max)) was 1.03 h and the Vd/F ([3]; 1 mg, mean (SD)) was 415 L. The half-life ([3]; 1 mg) was 52.9 h, the AUC(0-inf) ([3]; 1.1 mg) was 235 ng·h/mL and the AUC(0-t) ([3]; 1.1 mg, AUC0–24, mean (SD)) was 91.6 ng·h/mL. It also gave an AUC(0-t) ([3]; 1.1 mg, AUC0–t, mean (SD)) of 201 ng·h/mL, a Cmax ([3]; 1.1 mg, mean (SD)) of 13.2 ng/mL and a Tmax ([3]; 1.1 mg, Tmax, median (min, max)) of 1 h. For the same molecule, the Vd/F ([3]; 1.1 mg, mean (SD)) was 549 L, the half-life ([3]; 1.1 mg) was 71 h and the “catalytic activity compared with olaparib and rucaparib” value (PARP1/2) was “equivalent catalytic activity to olaparib and rucaparib”. The CBR (Ewing sarcoma) was 23.1%, the “PARP activity, mean (SD)” value (PARP; multiple dosing 0.025 mg/day, n = 3) was 172 (206) % baseline and the “PARP activity, mean (SD)” value (PARP; multiple dosing 0.05 mg/day, n = 3) was 141 (52.5) % baseline. For the same molecule, the “PARP activity, mean (SD)” value (PARP; multiple dosing 0.1 mg/day, n = 3) was 102 (98.0) % baseline, the “PARP activity, mean (SD)” value (PARP; multiple dosing 0.2 mg/day, n = 3) was 14.7 (5.04) % baseline and the “PARP activity, mean (SD)” value (PARP; multiple dosing 0.4 mg/day, n = 3) was 111 (96.5) % baseline. The “PARP activity, mean (SD)” value (PARP; multiple dosing 0.6 mg/day, n = 4) was 24.7 (8.19) % baseline, the “PARP activity, mean (SD)” value (PARP; multiple dosing 0.9 mg/day, n = 4) was 34.7 (27.4) % baseline and the “PARP activity, mean (SD)” value (PARP; multiple dosing 1.1 mg/day, n = 2) was 16.3 (5.63) % baseline. For the same molecule, the ORR (pancreatic cancer; 1.0 mg/day, pancreatic, n = 10) was 20.0%, the CBR (pancreatic cancer; 1.0 mg/day, pancreatic, n = 10, CR + PR + SD ≥16 weeks) was 30.0% and the “CBR ≥16 weeks” value (pancreatic cancer; 13 patients with pancreatic cancer from Part 1 and Part 2) was 31%. The “Median PFS” value ([4]; n = 14) was 34.6 weeks, the ORR ([4]; n = 14) was 50.0% and the CBR ([4]; n = 14, CR + PR + SD ≥24 weeks) was 85.7%. The “deaths associated with an AE during the study” value [5] was “eight”, the “Median PFS” value (small cell lung cancer; SCLC, n = 23) was 11.1 weeks and the ORR (small cell lung cancer; SCLC, n = 23) was 8.7%. For the same molecule, the CBR (small cell lung cancer; SCLC, n = 23, CR + PR + SD ≥16 weeks) was 26.1% and the duration of response (small cell lung cancer; the two SCLC patients with PR) was 12.0 weeks.

Source: PMC5905335 (Cancer discovery, 2017)
